Compound activity (PubChem)
TbMetRS inhib – T. brucei MetRS inhibitors, primary screen, biochemical, luminescence; purified T. brucei MetRS, ATP depletion, Kinase-Glo luminescence; 0.4% of 360,000 active; inhibition, % at 11.9 µM;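 active means inhibition above a per-plate cutoff of the control wells' mean inhibition plus 3 SD, cut at about 5.5% in these data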;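 further: 0% = DMSO wells median and 100% = median of wells with control inhibitor compound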
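Measured by: Kinase-Glo luciferase luminescence reporting remaining unconsumed ATP. Material: purified T. brucei MetRS enzyme. Doses: 11.9 µM compound single dose, 0.9% DMSO. Medium: HEPES buffer containing pyrophosphatase, BSA, spermine, DTT. Times: 15 min preincubation, 2 h reaction, all 25 °C. Reagent: methionine, ATP and bulk E. coli tRNA.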
PG9 Ab binder – binders of HIV-1 gp120 antibody PG9, primary screen, biochemical, TR-FRET. inhibition, % at 6.7 µM. 0.43% of 360,000 active. TR-FRET gp120-PG9 antibody binding. AID 624416, 2012; in the data active means inhibition above about 8.5%
Rin1-Abl PPI inh – inhibitors of Rin1-Abl protein binding, primary screen, biochemical, TR-FRET; Tyrosine-protein kinase ABL1 (Homo sapiens) + Ras and Rab interactor 1 (Homo sapiens), …; inhibition, % at 7.35 µM; 0.4% of 360,000 active; in the data active means inhibition above about 5%, passing the limit was not always enough
Rev-erbA mod – modulators of Rev-erb alpha DNA binding, primary screen, biochemical, FITC-DNA, fluorescence polarization, uHTS. activity, % at 10 µM. 0.79% of 370,000 active. Rev-erbα–FITC-DNA binding, 90 min. Nuclear receptor subfamily 1 group D member 1 (Homo sapiens), P20393;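 active means activity above about 14%, limit read from the data; passing the limit was not always enough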;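 further: 0% = DMSO wells with 35 nM protein and 100% = DMSO wells with 750 nM protein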
Target sequence (P20393 whole entry, looked up): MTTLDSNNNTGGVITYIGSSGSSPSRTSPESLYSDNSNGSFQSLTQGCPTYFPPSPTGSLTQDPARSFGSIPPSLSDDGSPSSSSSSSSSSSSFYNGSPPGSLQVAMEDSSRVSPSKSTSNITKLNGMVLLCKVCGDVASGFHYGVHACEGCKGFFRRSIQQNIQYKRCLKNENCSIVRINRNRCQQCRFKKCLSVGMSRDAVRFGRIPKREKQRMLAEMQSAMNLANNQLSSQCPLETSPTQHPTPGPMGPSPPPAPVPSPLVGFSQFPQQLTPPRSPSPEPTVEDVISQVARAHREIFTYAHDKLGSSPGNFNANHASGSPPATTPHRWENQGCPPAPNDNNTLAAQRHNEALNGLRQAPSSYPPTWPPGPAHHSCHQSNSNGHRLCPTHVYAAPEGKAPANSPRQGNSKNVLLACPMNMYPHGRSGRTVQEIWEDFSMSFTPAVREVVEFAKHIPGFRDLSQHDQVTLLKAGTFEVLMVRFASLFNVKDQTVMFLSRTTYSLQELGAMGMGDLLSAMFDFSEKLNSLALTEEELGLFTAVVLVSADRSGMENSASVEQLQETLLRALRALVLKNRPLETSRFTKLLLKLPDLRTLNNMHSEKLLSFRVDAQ
Rev-erbA confirm – modulators of Rev-erb alpha DNA binding, confirmation, biochemical, FITC-DNA, fluorescence polarization, single point | 61% of 3,000 active | activation, % at 25 µM | 90 min | shares compounds with Rev-erbA mod;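 active means activation at or above a set limit, or at least 3 SD above the negative control mean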;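 further: 0% = 35 nM protein with DMSO and 100% = 750 nM protein high control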
RORg counter – modulation of RORgamma DNA binding, dose response, counter-screen for Rev-erb alpha modulator project, biochemical, fluorescence polarization, FITC-DNA; shares compounds with Rev-erbA mod; IC50, µM; purified RORgamma protein-FITC-DNA binding; 8% of 910 active;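 active means Compounds whose fitted half-maximal concentration for disrupting protein-DNA binding is below 10 micromolar; the record names Rev-erb in its text, so the target is in doubt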
* = called active by the depositor. Rows were chosen to be rich in hits. Some 1.8% of all compounds tested hit in one or more screens of this group.

For CCc1nc(SCC(=O)Nc2cc(C)ccc2OC)c2c(C)c(C)sc2n1 the results were TbMetRS inhib 0, PG9 Ab binder -1, Rin1-Abl PPI inh 3, Rev-erbA mod 18* and Rev-erbA confirm 8.
CSc1nc(-c2ccccc2)cc(C)c1C#N was read as TbMetRS inhib -1, PG9 Ab binder 0, Rin1-Abl PPI inh -1 and Rev-erbA mod 4.
Screening Cc1ccc(-c2nc3ncccc3o2)cc1NC(=O)c1cccs1 returned TbMetRS inhib 0, PG9 Ab binder 2, Rin1-Abl PPI inh 2 and Rev-erbA mod 3.
`COC(=O)c1c(-c2cccc(C)c2)csc1NC(=O)C1CCCO1` (configuration not stated) gave TbMetRS inhib 0, PG9 Ab binder 1, Rin1-Abl PPI inh 1, Rev-erbA mod 24* and Rev-erbA confirm 27*.
CCOc1cc(/C=C2\NC(=O)NC2=O)cc([N+](=O)[O-])c1O was read as TbMetRS inhib 0, PG9 Ab binder -34, Rin1-Abl PPI inh -11, Rev-erbA mod 19* and Rev-erbA confirm -2.
For CCc1cc2c(nc1CC)CCCN2S(=O)(=O)c1c(C)noc1C the results were PG9 Ab binder -1 and Rev-erbA mod -3.
For CCCCCCSc1ccc(-c2nc3ccc(C)cn3c2NCCCC)cc1OC the results were TbMetRS inhib -1, PG9 Ab binder 2, Rev-erbA mod 16* and Rev-erbA confirm 6.
For COC(=O)C1=C(C)N(C)C(=NCc2ccccc2C(F)(F)F)NC1c1cccc(F)c1 (configuration not stated) the results were PG9 Ab binder 0 and Rev-erbA mod 4.
CCC(C)N(C(C)CC)S(=O)(=O)c1ccc2[nH]c(=O)oc2c1 (configuration not stated) was read as Rev-erbA mod 2.
For Cc1ccc(OS(=O)(=O)c2ccc(N3C(=O)CCC3=O)cc2)cc1 the results were TbMetRS inhib 0, PG9 Ab binder -2, Rin1-Abl PPI inh 1 and Rev-erbA mod 6.
Screening Cn1c2ccccc2c2cc(C(=O)OCC(=O)N3CC(=O)Nc4ccccc43)sc21 returned TbMetRS inhib 1, PG9 Ab binder 2, Rin1-Abl PPI inh 0, Rev-erbA mod 74* and Rev-erbA confirm 62*.
O=[N+]([O-])c1ccccc1N=Nc1ccc(O)cc1O was read as TbMetRS inhib 0, PG9 Ab binder -4, Rin1-Abl PPI inh -2, Rev-erbA mod 32* and Rev-erbA confirm 17*.
O=C(COC(=O)c1cc(-c2ccc(Cl)s2)nc2ccccc12)NCc1ccco1 was read as TbMetRS inhib -1, PG9 Ab binder 1, Rin1-Abl PPI inh 0 and Rev-erbA mod -5.
`N#C/C(=C(/O)C(Cl)c1ccccc1)c1nc2ccccc2s1` (configuration not stated) gave TbMetRS inhib 0, PG9 Ab binder -1, Rin1-Abl PPI inh -58, Rev-erbA mod 76*, Rev-erbA confirm 49* and RORg counter >40.
Screening CC1(C)O[C@@H]2CC3C4C[C@H](F)C5=CC(=O)C=C[C@]5(C)[C@@]4(F)[C@@H](O)C[C@]3(C)[C@]2(C(=O)CO)O1 (some centres not stated) returned Rev-erbA mod -1.
For Cc1ccc(S(=O)(=O)N2CCCCC2)cc1C(=O)NC1CCCCC1 the results were TbMetRS inhib 0, PG9 Ab binder -2, Rin1-Abl PPI inh -2 and Rev-erbA mod -1.
For CCC[C@H]1[C@@H](OC(=O)NCc2cccs2)CC[C@@]23CCCN2C(=O)CCC[C@@H]13 the results were Rev-erbA mod 6.
Screening COc1ccc2[nH]c(C(=O)Nc3ncc(C)cc3Br)cc2c1 returned TbMetRS inhib 0, PG9 Ab binder -1, Rin1-Abl PPI inh -1 and Rev-erbA mod -2.
`CCCCn1c(N)c(N(C)C(=O)C2CCCC2)c(=O)[nH]c1=O` gave TbMetRS inhib 0, PG9 Ab binder 2, Rin1-Abl PPI inh -2 and Rev-erbA mod 0.
For O=C(N[C@H](Cc1ccccc1)C(=O)NCCN1CCOCC1)[C@H]1O[C@@H](n2ccc(=O)[nH]c2=O)[C@H](O)[C@@H]1O the results were PG9 Ab binder -1 and Rev-erbA mod 3.
Screening O=C1CC(c2cccc(Cl)c2)Cc2nc(N3CCN(c4ccccc4)CC3)ncc21 (configuration not stated) returned TbMetRS inhib 0, PG9 Ab binder 1, Rin1-Abl PPI inh 1, Rev-erbA mod 37* and Rev-erbA confirm 19*.
Screening CN(C)c1ccc(N=Nc2ccccc2C(=O)OCC(=O)N2CCCCCC2)cc1 returned TbMetRS inhib 0, PG9 Ab binder -2, Rin1-Abl PPI inh -11, Rev-erbA mod 27*, Rev-erbA confirm 35* and RORg counter >40.
Screening CCOc1ccc(NC(=O)c2sc(NC(C)=O)c(C(=O)OC)c2C)cc1 returned TbMetRS inhib 0, PG9 Ab binder 3, Rin1-Abl PPI inh 0, Rev-erbA mod 31* and Rev-erbA confirm 6.
For COc1ccc(Sc2cccc(Cl)c2)c(C(=O)O)c1 the results were PG9 Ab binder 1 and Rev-erbA mod -2.
For Cc1cc2nc(-c3ccc(SCC(=O)Nc4nccs4)nc3)[nH]c2cc1C the results were TbMetRS inhib 0, PG9 Ab binder -3, Rin1-Abl PPI inh 2 and Rev-erbA mod -5.
For CCc1cc2cccc(C)c2nc1SCC(=O)NC1CCCC1 the results were TbMetRS inhib 0, PG9 Ab binder 3, Rin1-Abl PPI inh 1, Rev-erbA mod 21* and Rev-erbA confirm 11.
Clc1ccc(N2CCN(c3ncnc4c3oc3ccccc34)CC2)cc1 was read as TbMetRS inhib 0, PG9 Ab binder 0, Rin1-Abl PPI inh -2, Rev-erbA mod 37* and Rev-erbA confirm 12.
For COc1cccc(CNc2nc3ccc(C)cc3n3cnnc23)c1 the results were TbMetRS inhib 1, PG9 Ab binder 2, Rin1-Abl PPI inh -2, Rev-erbA mod 26* and Rev-erbA confirm 7.
For O=C(NN1C(=O)/C(=C/c2ccc(O)c([N+](=O)[O-])c2)SC1=S)c1ccccc1Cl the results were TbMetRS inhib -8, PG9 Ab binder -2, Rin1-Abl PPI inh 4, Rev-erbA mod 17* and Rev-erbA confirm 28*.
